# Measurements from ChEMBL document CHEMBL1157537 (J Med Chem, 2008).
# pEC50, pIC50, pKi: −log10 of the molar value. Calls of active or inactive are those of the source. The calls are words filed in the database; no cut-off is given here.
# Assays:
# [1] = biological target: T1, Progesterone receptor (Homo sapiens, UniProt P06401); assay: Agonist activity at human progesterone receptor in human T47D cells assessed as alkaline phosphatase activity; assay type: functional, cell-based
# T1 sequence (P06401 whole entry): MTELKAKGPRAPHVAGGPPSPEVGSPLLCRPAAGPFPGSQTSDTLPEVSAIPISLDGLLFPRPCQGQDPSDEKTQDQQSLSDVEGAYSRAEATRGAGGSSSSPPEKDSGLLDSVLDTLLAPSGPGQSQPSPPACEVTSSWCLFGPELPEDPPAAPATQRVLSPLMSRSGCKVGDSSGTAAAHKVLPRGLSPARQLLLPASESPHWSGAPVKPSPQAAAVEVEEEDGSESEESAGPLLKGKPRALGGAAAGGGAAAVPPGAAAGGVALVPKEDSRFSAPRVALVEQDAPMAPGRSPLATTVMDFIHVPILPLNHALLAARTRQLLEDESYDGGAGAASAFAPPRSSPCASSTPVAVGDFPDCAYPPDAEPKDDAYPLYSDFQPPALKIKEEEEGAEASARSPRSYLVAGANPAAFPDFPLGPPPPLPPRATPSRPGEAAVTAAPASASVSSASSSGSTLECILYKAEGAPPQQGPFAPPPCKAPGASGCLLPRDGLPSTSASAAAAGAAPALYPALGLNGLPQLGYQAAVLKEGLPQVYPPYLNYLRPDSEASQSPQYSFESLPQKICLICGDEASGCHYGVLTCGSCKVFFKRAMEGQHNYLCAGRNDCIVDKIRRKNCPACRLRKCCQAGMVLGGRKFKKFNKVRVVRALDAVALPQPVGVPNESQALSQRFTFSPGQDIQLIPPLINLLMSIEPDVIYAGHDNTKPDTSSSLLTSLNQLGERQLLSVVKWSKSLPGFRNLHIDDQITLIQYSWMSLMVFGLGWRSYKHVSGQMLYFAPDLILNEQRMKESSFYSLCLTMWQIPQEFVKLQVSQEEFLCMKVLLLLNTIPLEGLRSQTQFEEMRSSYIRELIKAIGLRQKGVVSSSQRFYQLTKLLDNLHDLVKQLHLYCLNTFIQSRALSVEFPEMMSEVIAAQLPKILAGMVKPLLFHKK
# [2] = biological target: T2, Progesterone receptor (Homo sapiens) (UniProt P06401); assay: Agonist activity at human progesterone receptor in human T47D cells assessed as alkaline phosphatase activity relative to progesterone; assay type: functional, cell-based
# T2 sequence (whole entry): T1 sequence (P06401 whole entry)
# [3] = biological target: T1, Progesterone receptor; assay: Agonist activity at human progesterone receptor; assay type: functional
# [4] = biological target: T1, Progesterone receptor; assay: Binding affinity at human progesterone receptor
# [5] = biological target: T2, Progesterone receptor (Homo sapiens); assay: Agonist activity at human progesterone receptor relative to progesterone; assay type: functional
# [6] = biological target: T3, Mineralocorticoid receptor (Homo sapiens, UniProt P08235); assay: Antagonist activity at human mineralocorticoid receptor; assay type: functional
# T3 sequence (P08235 whole entry): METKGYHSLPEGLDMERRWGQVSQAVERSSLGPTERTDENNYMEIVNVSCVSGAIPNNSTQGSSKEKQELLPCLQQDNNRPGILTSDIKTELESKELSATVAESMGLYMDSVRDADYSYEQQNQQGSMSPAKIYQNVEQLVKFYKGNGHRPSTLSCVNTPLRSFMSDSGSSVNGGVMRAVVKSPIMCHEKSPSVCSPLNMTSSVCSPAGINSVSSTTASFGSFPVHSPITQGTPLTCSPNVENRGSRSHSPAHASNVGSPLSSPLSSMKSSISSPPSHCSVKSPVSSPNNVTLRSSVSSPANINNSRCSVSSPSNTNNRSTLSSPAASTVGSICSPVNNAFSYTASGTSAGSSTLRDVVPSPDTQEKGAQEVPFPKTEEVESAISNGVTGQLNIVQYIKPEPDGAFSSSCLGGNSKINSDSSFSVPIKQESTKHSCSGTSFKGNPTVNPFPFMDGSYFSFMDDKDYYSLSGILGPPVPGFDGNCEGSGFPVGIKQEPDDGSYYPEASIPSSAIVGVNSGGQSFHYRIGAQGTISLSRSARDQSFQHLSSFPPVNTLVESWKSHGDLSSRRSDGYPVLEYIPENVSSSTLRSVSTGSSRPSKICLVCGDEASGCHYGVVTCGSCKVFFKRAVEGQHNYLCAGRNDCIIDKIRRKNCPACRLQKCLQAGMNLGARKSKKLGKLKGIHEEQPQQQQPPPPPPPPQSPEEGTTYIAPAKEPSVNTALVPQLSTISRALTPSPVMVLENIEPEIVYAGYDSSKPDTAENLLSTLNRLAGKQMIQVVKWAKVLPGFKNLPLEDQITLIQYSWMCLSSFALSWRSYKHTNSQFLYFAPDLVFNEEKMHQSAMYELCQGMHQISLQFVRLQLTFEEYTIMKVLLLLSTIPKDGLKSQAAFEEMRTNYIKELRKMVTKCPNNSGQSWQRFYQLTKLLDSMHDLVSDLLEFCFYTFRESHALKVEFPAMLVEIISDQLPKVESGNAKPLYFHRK
# [7] = biological target: T4, Androgen receptor (Homo sapiens, UniProt P10275); assay: Agonist activity at human androgen receptor; assay type: functional
# T4 sequence (P10275 whole entry): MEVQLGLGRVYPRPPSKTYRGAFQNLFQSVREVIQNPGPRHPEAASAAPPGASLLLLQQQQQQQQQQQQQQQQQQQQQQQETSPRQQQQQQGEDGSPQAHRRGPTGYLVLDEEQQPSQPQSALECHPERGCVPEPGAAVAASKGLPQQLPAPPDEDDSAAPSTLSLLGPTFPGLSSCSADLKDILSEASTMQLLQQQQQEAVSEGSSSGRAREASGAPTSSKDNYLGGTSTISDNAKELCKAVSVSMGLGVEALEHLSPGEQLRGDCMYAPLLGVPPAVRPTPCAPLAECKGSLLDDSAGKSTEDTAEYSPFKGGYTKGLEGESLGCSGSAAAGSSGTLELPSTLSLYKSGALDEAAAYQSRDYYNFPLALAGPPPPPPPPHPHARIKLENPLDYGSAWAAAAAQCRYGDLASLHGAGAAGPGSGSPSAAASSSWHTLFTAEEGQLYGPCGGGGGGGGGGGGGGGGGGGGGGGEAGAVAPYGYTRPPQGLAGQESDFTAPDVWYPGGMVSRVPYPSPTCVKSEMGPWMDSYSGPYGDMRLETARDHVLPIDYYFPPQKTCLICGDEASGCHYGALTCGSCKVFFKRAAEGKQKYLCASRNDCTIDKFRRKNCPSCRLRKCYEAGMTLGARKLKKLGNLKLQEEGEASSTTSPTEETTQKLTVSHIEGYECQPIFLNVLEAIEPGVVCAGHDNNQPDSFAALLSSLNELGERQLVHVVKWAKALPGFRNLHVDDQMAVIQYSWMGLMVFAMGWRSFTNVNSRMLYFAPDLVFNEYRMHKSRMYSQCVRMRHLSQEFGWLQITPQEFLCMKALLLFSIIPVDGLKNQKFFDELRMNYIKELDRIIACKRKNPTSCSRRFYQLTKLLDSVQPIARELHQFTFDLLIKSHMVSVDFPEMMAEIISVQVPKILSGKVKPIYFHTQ
# [8] = biological target: T5, Glucocorticoid receptor (Homo sapiens, UniProt P04150); assay: Antagonist activity at human glucocorticoid receptor; assay type: functional
# T5 sequence (P04150 whole entry): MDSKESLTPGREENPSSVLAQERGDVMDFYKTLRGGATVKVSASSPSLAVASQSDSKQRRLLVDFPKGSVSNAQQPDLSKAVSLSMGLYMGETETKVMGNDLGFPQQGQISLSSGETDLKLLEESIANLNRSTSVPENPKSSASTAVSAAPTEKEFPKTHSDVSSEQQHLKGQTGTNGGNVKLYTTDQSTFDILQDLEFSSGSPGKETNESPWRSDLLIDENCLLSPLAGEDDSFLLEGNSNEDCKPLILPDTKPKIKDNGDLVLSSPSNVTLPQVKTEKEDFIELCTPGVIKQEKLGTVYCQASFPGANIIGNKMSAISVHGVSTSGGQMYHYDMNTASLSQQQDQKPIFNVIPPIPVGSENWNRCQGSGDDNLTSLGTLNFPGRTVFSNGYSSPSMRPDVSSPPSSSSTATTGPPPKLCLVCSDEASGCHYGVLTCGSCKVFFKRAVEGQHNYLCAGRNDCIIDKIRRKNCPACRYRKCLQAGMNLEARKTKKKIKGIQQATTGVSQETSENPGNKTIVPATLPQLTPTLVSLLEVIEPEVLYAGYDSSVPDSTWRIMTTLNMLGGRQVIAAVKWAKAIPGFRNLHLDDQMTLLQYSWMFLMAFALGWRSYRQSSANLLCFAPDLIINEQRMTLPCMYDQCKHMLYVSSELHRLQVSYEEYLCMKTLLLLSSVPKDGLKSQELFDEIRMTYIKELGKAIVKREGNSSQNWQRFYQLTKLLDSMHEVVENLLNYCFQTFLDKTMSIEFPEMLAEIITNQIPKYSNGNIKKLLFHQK
# [9] = organism: Rattus norvegicus; assay: Progestational activity in estrone-treated ovariectomized rat assessed as effect on vaginal epithelial thickness; assay type: functional, organism-based
# In short: (§1)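 Ovariectomized rats were treated with estrone, alone or combined with test progestin, and compared with vehicle and estrone-only groups. Endpoints were uterine epithelial cell height, vaginal epithelial thickness and mammary alveolar bud proliferation.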
# [10] = organism: Rattus norvegicus; assay: Progestational activity in estrone-treated ovariectomized rat assessed as effect on uterine epithelial cell height; assay type: functional, organism-based; in short: as §1
# [11] = organism: Rattus norvegicus; assay: Progestational activity in estrone-treated ovariectomized rat assessed as reduction of breast alveolar bud proliferation; assay type: functional, organism-based; in short: as §1
# [12] = organism: Rattus norvegicus; assay: Progestational activity in estrone-treated ovariectomized rat assessed as inhibition of medroxyprogesterone acetate-induced effect on uterine epithelial cell height; assay type: functional, organism-based
# In short: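 Antagonist mode of the estrone-treated ovariectomized rat multi-endpoint model: compound was combined with MPA plus estrone, with vehicle and estrone-only groups. Endpoints were uterine epithelial cell height, vaginal epithelial thickness and mammary alveolar bud proliferation.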
Structure (SMILES),pEC50 [1],Efficacy [2] [%],pEC50 [3],Efficacy [5] [%],other results
CC1=CC(C)(C)Nc2ccc3c(c21)[C@H]([C@@H]1C=CCCC1)Oc1c(F)cc(F)cc1-3 (racemic),7.57,66,8.47,171,pKi [4]: 8.32
CC1=C[C@H]([C@@H]2Oc3c(F)cc(F)cc3-c3ccc4c(c32)C(C)=CC(C)(C)N4)CCC1 (racemic),,63,,100,
CC1=CC(C)(C)Nc2ccc3c(c21)[C@H]([C@H]1CCC[C@@]2(C)O[C@@H]12)Oc1c(F)cc(F)cc1-3,8.55,59,9.40,177,pKi [4]: 8.92
CC1=C[C@@H]([C@@H]2Oc3c(F)cc(F)cc3-c3ccc4c(c32)C(C)=CC(C)(C)N4)CCC1 (stereo in doubt; (-)-5c),,,,,pIC50 [6]: 5.87; pEC50 [7]: 5.74; pIC50 [8]: 7.47
CC1=CC(C)(C)Nc2ccc3c(c21)[C@H]([C@H]1CCCC(C)=C1C)Oc1c(F)cc(F)cc1-3 (racemic),7.02,66,7.97,97,
CC(=O)O[C@]1(C(C)=O)CC[C@H]2[C@@H]3C[C@H](C)C4=CC(=O)CC[C@]4(C)[C@H]3CC[C@@]21C,,98,,98,Activity [9]: Active; Activity [10]: Active; Activity [11]: Active
C[C@@H]1C[C@@H]2C(=C3CCC(=O)C=C31)[C@@H](c1ccc(N(C)C)cc1)C[C@@]1(C)[C@H]2CC[C@@]12CCCO2,,,,,Activity [12]: Active

# Continued, in another order:
pEC50 [1],Efficacy [2] [%],pEC50 [3],Efficacy [5] [%],Structure (SMILES),other results
,,,11,CC1=C[C@@H]([C@@H]2Oc3c(F)cc(F)cc3-c3ccc4c(c32)C(C)=CC(C)(C)N4)CCC1 (stereo in doubt; (+)-5d),
,,,162,CC1=C[C@@H]([C@@H]2Oc3c(F)cc(F)cc3-c3ccc4c(c32)C(C)=CC(C)(C)N4)CCC1 (racemic),
